Series [1] has as its system Liver. The experiment in a line: Drug metabolism in human liver microsomes assessed as 4-(4-(4-fluorophenyl)-1-methyl-2-(methylsulfonyl)-1H-imidazol-5-yl)pyridin-2-amine formation at 10 to 100 uM. It counts as ADME, microsome. The procedure, abridged: (§1)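 Test compound incubated at 10, 30 and 100 μM with liver microsomes from rat, Cynomolgus monkey or human, and metabolites monitored.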
A general note: Liver microsomes are vesicles of endoplasmic reticulum, rich in cytochrome P450 enzymes.

In series [2] the test system is Homo sapiens. The series can be described thus: AUC (infinity) in human assessed as 4-(4-(4-fluorophenyl)-1-methyl-2-(methylsulfinyl)-1H-imidazol-5-yl)pyridin-2-amine formation at 20 mg, po administered as single dose. Type of series: ADME, organism-based. Details: dose 20 mg, time infinity, route oral; call rule not given here. To be noted: in vivo. The method in brief: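 Placebo-controlled, single-blind, randomized, consecutive-dosing study in healthy subjects given single oral doses, with 10 mg also given fasting and fed in a crossover. Plasma parent and active metabolite were measured predose and from 0.25 to 36 h post dose. PK parameters were derived from individual concentration–time profiles and reported as means.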

In series [3] the test system is Cynomolgus monkey. The experiment in a line: Toxicity in cynomolgus monkey assessed as death at 6 to 20 mg/kg followed by after 1 week high dose treatment of 25 mg/kg at 1 week post first dose for 28 days followed by 2 weeks off without dosing. Type of series: organism-based, Macaca fascicularis. The settings on record: in vivo. The method in brief:
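Cynomolgus monkeys, 32 in total, 3–5 per group. Dosed for 28 days with vehicle or 6, 12 or 20 mg/kg; the high dose was raised to 25 mg/kg/day after 1 week. Two males and two females from the control and high-dose groups were followed through a further 2-week treatment-free period. Deaths and clinical signs recorded.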

For series [4], the system named is Cynomolgus monkey. The series can be described thus: Toxicity in cynomolgus monkey assessed as whitish vomiting at 6 to 20 mg/kg, po. It counts as organism-based, Macaca fascicularis. The settings on record: in vivo.
For series [5], the system named is Liver. The experiment in a line: Drug metabolism in rat liver microsomes assessed as N-(4-(4-(4-fluorophenyl)-1-methyl-2-(methylsulfinyl)-1H-imidazol-5-yl)pyridin-2-yl)acetamide formation at 10 to 100 uM. It counts as ADME, microsome. The procedure, abridged:
as §1

Series [6] can be described thus: Toxicity in Sprague-Dawley rat administered via oral gavage measured for 14 days. The settings on record: in vivo.
Series [7] addresses Dual specificity mitogen-activated protein kinase kinase 7 (Homo sapiens) (UniProt O14733). The series can be described thus: Inhibition of MKK7beta (unknown origin) at 10 uM relative to control.
Series [8] has as its system Rattus norvegicus. The series can be described thus: Toxicity in rat assessed as effect on central nervous system at 30 to 300 mg/kg, po administered as single dose. Type of series: organism-based. The settings on record: in vivo.
In series [9] the target is Casein kinase I isoform delta (Homo sapiens) (UniProt P48730). The experiment in a line: Inhibition of CK1delta (unknown origin) at 10 uM relative to control.
Casein kinase I isoform delta (Homo sapiens), sequence (P48730 whole entry, looked up, canonical isoform): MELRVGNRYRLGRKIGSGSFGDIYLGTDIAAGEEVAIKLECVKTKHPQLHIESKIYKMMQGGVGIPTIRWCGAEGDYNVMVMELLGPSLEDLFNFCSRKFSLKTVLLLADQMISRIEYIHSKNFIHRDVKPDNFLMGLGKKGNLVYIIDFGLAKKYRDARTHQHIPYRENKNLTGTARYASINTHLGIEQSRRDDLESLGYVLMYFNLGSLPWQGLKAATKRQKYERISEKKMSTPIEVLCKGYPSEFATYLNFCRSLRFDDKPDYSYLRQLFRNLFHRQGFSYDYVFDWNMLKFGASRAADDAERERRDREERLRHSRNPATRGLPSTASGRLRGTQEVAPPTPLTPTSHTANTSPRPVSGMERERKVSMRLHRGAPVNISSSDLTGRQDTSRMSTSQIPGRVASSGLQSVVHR
Series [10] addresses Tyrosine-protein kinase Lyn (Homo sapiens) (UniProt P07948). The experiment in a line: Inhibition of Lyn (unknown origin) at 10 uM relative to control.
For series [11], the system named is Liver. The series can be described thus: Drug metabolism in rat liver microsomes assessed as 4-(4-(4-fluorophenyl)-1-methyl-2-(methylsulfonyl)-1H-imidazol-5-yl)pyridin-2-amine formation at 10 to 100 uM. It counts as ADME, microsome. The procedure, abridged: as §1
Series [12] concerns Lymphocyte. The experiment in a line: Clastogenicity in human lymphocytes in presence of S9 fraction by microneucleus test. It counts as toxicity, cell-based. The method in brief:
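Cytogenetic clastogenicity assay in cultured human lymphocytes, run with and without S9 mix.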

Series [13] concerns the target Mitogen-activated protein kinase 10 (Homo sapiens) (UniProt P53779). The experiment in a line: Inhibition of JNK3 (unknown origin) at 10 uM relative to control.
The subject of series [14] is Salmonella typhimurium. The series can be described thus: Genotoxicity in Salmonella typhimurium in absence of S9 fraction by Ames test. It counts as toxicity. To be noted: salmonella enterica subsp. enterica serovar typhimurium. The procedure, abridged:
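Bacterial reverse mutation (Ames) test in S. typhimurium and E. coli strains, run with and without S9 mix.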
On the technique in general: The Ames test detects mutagens through reverse mutation in bacteria.

Series [15] addresses Mitogen-activated protein kinase 14 (Homo sapiens, UniProt Q16539). The series can be described thus: Inhibition of p38alpha MAPK (unknown origin) by beta-galactosidase enzyme complementation assay.
Series [16] relates to Rattus norvegicus. The experiment in a line: Toxicity in Sprague-Dawley rat assessed as hypoactivity at 2000 mg/kg, po administered via gavage measured on day 1 and 2. It counts as organism-based. To be noted: in vivo.
Series [17] is described as follows: Drug uptake in LPS-stimulated female Lewis rat serum at 10 mg/kg, po pretreated for 3 hrs followed by LPS addition measured after 1.5 hrs post dose. To be noted: read-out: Drug uptake. It counts as ADME, organism-based. The method in brief: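 Female Lewis rats, n = 8/group, dosed orally at 10 mg/kg at 1, 3 or 5 h before LPS challenge. Serum aliquots taken 1.5 h after LPS were used to measure drug concentration.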

The nature of series [18]: Apparent permeability in human Caco2 cells at 10 uM. The settings on record: Caco-2. It counts as ADME, cell-based. (Caco-2 cells form a polarised layer with tight junctions and transporters.)
For series [19], the system named is Rattus norvegicus. The series can be described thus: Toxicity in rat assessed as soft feces at 30 to 300 mg/kg, po administered as single dose. It counts as organism-based. To be noted: in vivo.

Mitogen-activated protein kinase 14, sequence (Q16539 whole entry): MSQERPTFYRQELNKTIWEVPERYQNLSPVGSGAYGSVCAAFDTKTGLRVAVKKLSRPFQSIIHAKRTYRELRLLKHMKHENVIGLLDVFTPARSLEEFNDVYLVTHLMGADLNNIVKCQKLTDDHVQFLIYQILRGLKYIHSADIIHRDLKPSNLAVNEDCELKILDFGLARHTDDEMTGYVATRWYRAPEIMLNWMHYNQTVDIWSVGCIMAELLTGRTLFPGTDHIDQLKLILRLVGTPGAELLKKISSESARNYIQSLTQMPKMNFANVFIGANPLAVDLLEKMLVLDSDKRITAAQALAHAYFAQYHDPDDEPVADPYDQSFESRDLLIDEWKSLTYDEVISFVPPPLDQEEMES
Tyrosine-protein kinase Lyn (Homo sapiens), sequence (P07948 2-512 limits assumed): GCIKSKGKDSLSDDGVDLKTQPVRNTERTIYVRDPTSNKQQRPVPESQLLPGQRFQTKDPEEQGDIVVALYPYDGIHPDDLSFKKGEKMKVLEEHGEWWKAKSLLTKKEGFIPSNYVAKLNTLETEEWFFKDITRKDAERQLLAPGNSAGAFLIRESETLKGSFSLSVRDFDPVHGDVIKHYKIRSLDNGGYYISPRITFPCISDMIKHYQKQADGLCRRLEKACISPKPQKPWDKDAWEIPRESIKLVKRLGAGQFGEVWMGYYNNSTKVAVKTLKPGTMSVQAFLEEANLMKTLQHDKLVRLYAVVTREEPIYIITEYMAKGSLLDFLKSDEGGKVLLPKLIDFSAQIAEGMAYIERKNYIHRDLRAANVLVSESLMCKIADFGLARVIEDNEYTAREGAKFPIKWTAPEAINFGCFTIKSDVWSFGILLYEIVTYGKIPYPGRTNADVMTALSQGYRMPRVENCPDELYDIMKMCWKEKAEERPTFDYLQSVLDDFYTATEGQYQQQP
Dual specificity mitogen-activated protein kinase kinase 7 (Homo sapiens), sequence (O14733 whole entry): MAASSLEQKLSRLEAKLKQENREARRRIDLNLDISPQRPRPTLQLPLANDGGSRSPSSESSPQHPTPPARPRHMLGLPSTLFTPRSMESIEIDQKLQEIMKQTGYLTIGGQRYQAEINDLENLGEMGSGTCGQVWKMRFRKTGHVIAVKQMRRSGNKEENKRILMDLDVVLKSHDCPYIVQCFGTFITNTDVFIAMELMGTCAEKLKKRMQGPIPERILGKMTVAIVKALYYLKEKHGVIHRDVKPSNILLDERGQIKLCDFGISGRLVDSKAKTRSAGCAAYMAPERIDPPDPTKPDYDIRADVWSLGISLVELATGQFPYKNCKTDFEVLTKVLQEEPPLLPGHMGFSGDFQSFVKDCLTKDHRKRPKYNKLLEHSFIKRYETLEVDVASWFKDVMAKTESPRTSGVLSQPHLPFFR
Mitogen-activated protein kinase 10 (Homo sapiens), sequence (P53779 whole entry): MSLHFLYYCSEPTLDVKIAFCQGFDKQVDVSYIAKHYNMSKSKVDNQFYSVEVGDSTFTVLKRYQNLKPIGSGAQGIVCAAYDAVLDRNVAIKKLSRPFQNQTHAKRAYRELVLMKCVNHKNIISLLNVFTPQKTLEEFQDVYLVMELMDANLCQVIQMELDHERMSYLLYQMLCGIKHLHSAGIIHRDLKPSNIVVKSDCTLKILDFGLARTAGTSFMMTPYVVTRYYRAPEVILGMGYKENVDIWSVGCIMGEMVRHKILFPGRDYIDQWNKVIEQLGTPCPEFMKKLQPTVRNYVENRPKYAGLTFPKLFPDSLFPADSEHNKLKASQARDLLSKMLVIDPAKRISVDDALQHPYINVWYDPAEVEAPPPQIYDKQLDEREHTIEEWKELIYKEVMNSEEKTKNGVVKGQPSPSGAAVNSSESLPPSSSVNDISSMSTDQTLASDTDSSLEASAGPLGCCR

What is called AUC is the area under the concentration-time curve, a measure of exposure. For orientation: inhibition means the relative decrease from the control value, in per cent. Broadly, the IC50 is the midpoint of a concentration-inhibition curve. A word on the Papp: it is a coefficient for how fast a substance crosses the barrier. With `CC(=O)Nc1cc(-c2c(-c3ccc(F)cc3)nc([S+](C)[O-])n2C)ccn1` (centres undefined), the Drug metabolism entry in series [1], in [5] and in series [11] was “Metabolite_Detected” each time. Also, the AUC in [2] is 6.1022 µM·h. Also, the Activity entry was “Non-Toxic” in series [3]; “Toxic” in [4]; “Non-Toxic” in series [8]; “Non-Toxic” in series [12]; “Non-Toxic” in [14]; “Toxic” in [16]. In addition, in series [19], the Activity entry is “Toxic”. The same molecule yielded an MTD at 336 h in [6] of 150 mg/kg. Besides, the inhibition in [7] came out at 101%; in series [9], 94%; in series [10], 31%; in series [13] it was 76%. In series [15], this molecule registered an IC50 of 500 nM. Besides, the concentration at 1.5 h in series [17] was determined as 526 ng/mL. For the same molecule, the Papp at 10 µM in series [18] amounted to 18.5 ×10⁻⁶ cm/s.

The values above are taken from ChEMBL document CHEMBL4028848, “Discovery of N-{4-[5-(4-Fluorophenyl)-3-methyl-2-methylsulfanyl-3H-imidazol-4-yl]-pyridin-2-yl}-acetamide (CBS-3595), a Dual p38α MAPK/PDE-4 Inhibitor with Activity against TNFα-Related Diseases” (J Med Chem, 2017).
